ChEMBL document CHEMBL5647691, “CDKN2A/p16 Loss Implicates CDK4 as a Therapeutic Target in Imatinib-Resistant Dermatofibrosarcoma Protuberans” (Mol Cancer Ther, 2015)
Calls of active or inactive are those of the source. No cut-off for these calls is given here.

Assays:
[1] = target: Platelet-derived growth factor receptor beta (Homo sapiens) (UniProt P09619); conditions: Imatinib-resistant DFSP105 cell, dose 500.0 nM
[2] = Antiproliferative activity against human Imatinib-resistant DFSP105 cells assessed as cell growth inhibition incubated for 48 hrs by BrdU cell proliferation assay; assay type: functional
In short: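 DFSP105 cells (IMDM, 15% FBS, passages 10-30) seeded at 2500/well; drug added in fresh medium 24 h after plating, 48 h exposure, BrdU added for final 24 h. Proliferation read by BrdU chemiluminescent ELISA; GI50 = 50% growth inhibition concentration.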

[3] = target: T1, Retinoblastoma-associated protein (Homo sapiens) (UniProt P06400); assay: Inhibition of RB1 phosphorylation at S795 residue in human Imatinib-resistant DFSP105 cells at […] incubated for 24 hrs by Western blot analysis; assay type: cell-based; conditions: Imatinib-resistant DFSP105 cell
T1 sequence (whole entry): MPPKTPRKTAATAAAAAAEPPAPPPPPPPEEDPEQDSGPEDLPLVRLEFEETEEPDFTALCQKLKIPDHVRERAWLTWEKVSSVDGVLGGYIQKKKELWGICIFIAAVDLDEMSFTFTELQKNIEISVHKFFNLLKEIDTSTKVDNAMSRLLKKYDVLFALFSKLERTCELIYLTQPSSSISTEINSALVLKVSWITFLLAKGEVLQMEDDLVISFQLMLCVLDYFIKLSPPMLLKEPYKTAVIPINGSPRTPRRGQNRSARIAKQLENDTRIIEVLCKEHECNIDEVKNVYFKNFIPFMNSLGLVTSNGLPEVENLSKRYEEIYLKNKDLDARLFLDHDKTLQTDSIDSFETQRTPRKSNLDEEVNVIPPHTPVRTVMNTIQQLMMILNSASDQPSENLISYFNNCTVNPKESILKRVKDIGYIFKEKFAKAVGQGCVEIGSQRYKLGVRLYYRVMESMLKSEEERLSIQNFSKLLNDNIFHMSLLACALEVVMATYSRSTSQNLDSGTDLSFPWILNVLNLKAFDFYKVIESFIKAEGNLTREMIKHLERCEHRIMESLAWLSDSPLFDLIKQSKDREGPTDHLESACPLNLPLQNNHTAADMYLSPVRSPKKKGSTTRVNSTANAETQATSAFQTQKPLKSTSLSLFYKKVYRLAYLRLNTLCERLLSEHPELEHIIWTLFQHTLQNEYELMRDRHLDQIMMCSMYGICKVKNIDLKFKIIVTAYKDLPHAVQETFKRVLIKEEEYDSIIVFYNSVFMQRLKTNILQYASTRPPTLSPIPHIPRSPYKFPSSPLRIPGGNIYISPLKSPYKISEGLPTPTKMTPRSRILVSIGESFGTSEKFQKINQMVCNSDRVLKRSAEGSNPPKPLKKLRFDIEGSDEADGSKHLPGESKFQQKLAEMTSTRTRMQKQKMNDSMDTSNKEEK
In short: (§1)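 DFSP105 cells treated 24 h with CDK4/6 inhibitor over a dose series; whole-cell lysates cleared 14,000 rpm 30 min 4°C, protein by Bradford, then immunoblotting for phospho-RB1 and cyclin A.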

[4] = target: T1, Retinoblastoma-associated protein (Homo sapiens); assay: Inhibition of RB1 phosphorylation at S811 residue in human Imatinib-resistant DFSP105 cells at […] incubated for 24 hrs by Western blot analysis; assay type: cell-based; conditions: Imatinib-resistant DFSP105 cell
In short: as §1

[5] = tested on: Imatinib-resistant DFSP105 cell; assay: Antitumor activity against human Imatinib-resistant DFSP105 cells xenografted in athymic nude mouse assessed as decrease in RB1 phosphorylation at S795 residue in tumor at 150 mg/kg,po daily for 5 weeks by Western blot analysis; assay type: functional, organism-based
In short: (§2)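 Nude mice bearing s.c. DFSP105 xenografts (2 million cells in Matrigel, ~5 weeks to establish) dosed daily by gavage at 150 mg/kg in HCl/Cremophor EL/PEG 300/acetate pH 4.6 vehicle for 5 weeks; tumor lysates (homogenized in ice-cold buffer with protease inhibitors) immunoblotted for phospho-RB1.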

[6] = Toxicity in athymic nude mouse xenografted with human Imatinib-resistant DFSP105 cells assessed as body weight loss at 150 mg/kg,po daily for 5 weeks; assay type: organism-based; conditions: in vivo, 840 h
In short: (§3)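 S.c. DFSP105 xenografts (2 million cells in Matrigel) in athymic nude mice, treated after ~5 weeks establishment with daily gavage: imatinib 75 mg/kg in water or PD-0332991 150 mg/kg in HCl/Cremophor EL/PEG 300/acetate pH 4.6 vehicle, versus untreated, for 5 weeks. Tumor volume and body weight monitored weekly; mean ± SE.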

[7] = tested on: Imatinib-resistant DFSP105 cell; assay: Antiproliferative activity against human Imatinib-resistant DFSP105 cells assessed as decrease in Cyclin A expression at […] incubated for 24 hrs by Western blot analysis; assay type: functional, cell-based
In short: as §1

[8] = target: T1, Retinoblastoma-associated protein (Homo sapiens); assay: Inhibition of RB1 phosphorylation at S807 residue in human Imatinib-resistant DFSP105 cells at […] incubated for 24 hrs by Western blot analysis; assay type: cell-based; conditions: Imatinib-resistant DFSP105 cell
In short: as §1

[9] = tested on: Imatinib-resistant DFSP105 cell; assay: Antitumor activity against human Imatinib-resistant DFSP105 cells xenografted in athymic nude mouse assessed as tumor growth inhibition by measuring tumor size at 150 mg/kg,po daily for 5 weeks; assay type: functional, organism-based
In short: as §3

[10] = tested on: Imatinib-resistant DFSP105 cell; assay: Antitumor activity against human Imatinib-resistant DFSP105 cells xenografted in athymic nude mouse assessed as decrease in RB1 phosphorylation at S807 residue in tumor at 150 mg/kg,po daily for 5 weeks by Western blot analysis; assay type: functional, organism-based
In short: as §2

[11] = tested on: Imatinib-resistant DFSP105 cell; assay: Antitumor activity against human Imatinib-resistant DFSP105 cells xenografted in athymic nude mouse assessed as tumor cell density at 150 mg/kg,po daily for 5 weeks by immunohistochemistry analysis; assay type: functional, organism-based
In short: (§4)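 Athymic nude mice given 2 million DFSP105 cells s.c. in Matrigel; after ~5 weeks tumor establishment, daily gavage (imatinib 75 mg/kg in water; PD-0332991 150 mg/kg in HCl/Cremophor EL/PEG 300/acetate pH 4.6 vehicle) for 5 weeks. BrdU i.p. 2 h before CO2 euthanasia; resected tumors examined histologically for cell density and BrdU-positive nuclei.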

[12] = tested on: Imatinib-resistant DFSP105 cell; assay: Antitumor activity against human Imatinib-resistant DFSP105 cells xenografted in athymic nude mouse assessed as tumor growth inhibition by measuring tumor size at 75 mg/kg,po daily for 5 weeks; assay type: functional, organism-based
In short: as §3

[13] = Toxicity in athymic nude mouse xenografted with human Imatinib-resistant DFSP105 cells assessed as body weight loss at 75 mg/kg,po daily for 5 weeks; assay type: organism-based; conditions: in vivo, 840 h
In short: as §3

[14] = tested on: Imatinib-resistant DFSP105 cell; assay: Antitumor activity against human Imatinib-resistant DFSP105 cells xenografted in athymic nude mouse assessed as tumor cell density at 75 mg/kg,po daily for 5 weeks by immunohistochemistry analysis; assay type: functional, organism-based
In short: as §4

Chain of Platelet-derived growth factor receptor beta (Homo sapiens) (P09619 whole entry): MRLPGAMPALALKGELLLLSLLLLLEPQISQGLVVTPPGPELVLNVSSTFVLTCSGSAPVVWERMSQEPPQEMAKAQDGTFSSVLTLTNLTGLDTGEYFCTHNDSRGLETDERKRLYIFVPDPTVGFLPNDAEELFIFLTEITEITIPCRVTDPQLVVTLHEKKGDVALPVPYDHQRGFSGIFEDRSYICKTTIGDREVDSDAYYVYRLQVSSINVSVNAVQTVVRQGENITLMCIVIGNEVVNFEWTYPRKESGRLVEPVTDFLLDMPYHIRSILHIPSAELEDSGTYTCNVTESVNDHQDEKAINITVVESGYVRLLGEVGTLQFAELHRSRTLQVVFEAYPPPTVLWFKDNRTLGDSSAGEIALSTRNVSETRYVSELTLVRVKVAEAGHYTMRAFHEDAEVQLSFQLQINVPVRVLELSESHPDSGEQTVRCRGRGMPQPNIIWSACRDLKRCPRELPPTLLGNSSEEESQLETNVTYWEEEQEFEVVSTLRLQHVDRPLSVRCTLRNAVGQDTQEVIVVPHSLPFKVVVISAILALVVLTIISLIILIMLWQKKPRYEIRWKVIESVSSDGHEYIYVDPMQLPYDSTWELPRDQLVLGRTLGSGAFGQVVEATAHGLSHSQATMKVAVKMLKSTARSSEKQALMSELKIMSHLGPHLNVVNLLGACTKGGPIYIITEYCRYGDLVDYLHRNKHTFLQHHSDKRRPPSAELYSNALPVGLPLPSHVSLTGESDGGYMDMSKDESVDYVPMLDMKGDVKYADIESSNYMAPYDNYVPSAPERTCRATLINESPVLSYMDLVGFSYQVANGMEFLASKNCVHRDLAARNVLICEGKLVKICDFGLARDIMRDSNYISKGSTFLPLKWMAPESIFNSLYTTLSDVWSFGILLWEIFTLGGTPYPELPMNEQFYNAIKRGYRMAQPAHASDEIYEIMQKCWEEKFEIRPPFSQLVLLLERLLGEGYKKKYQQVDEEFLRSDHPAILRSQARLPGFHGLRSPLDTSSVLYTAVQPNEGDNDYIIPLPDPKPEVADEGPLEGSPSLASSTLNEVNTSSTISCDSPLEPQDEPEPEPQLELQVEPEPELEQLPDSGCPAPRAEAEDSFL

Row | SMILES | inhibition [1] | inhibition [3] | inhibition [4] | inhibition [8] | GI50 [2] | Activity [7] | also measured
1 | CS(=O)(=O)N1CCN(Cc2cc3nc(-c4cccc5[nH]ncc45)nc(N4CCOCC4)c3s2)CC1 [PICTILISIB] | – | – | – | – | 1900 nM | – | –
2 | CO[C@H]1C[C@@H]2CC[C@@H](C)[C@@](O)(O2)C(=O)C(=O)N2CCCC[C@H]2C(=O)O[C@H]([C@H](C)C[C@@H]2CC[C@@H](OCCO)[C@H](OC)C2)CC(=O)[C@H](C)/C=C(\C)[C@@H](O)[C@@H](OC)C(=O)[C@H](C)C[C@H](C)/C=C/C=C/C=C/1C [EVEROLIMUS] | – | – | – | – | 5 nM | – | –
3 | CN(C)C(=O)c1cc2cnc(Nc3ccc(N4CCNCC4)cn3)nc2n1C1CCCC1 [RIBOCICLIB] | – | Active | Active | Active | 276 nM | Active | –

Now from value to molecule, other results behind:

Row | inhibition [1] | inhibition [3] | inhibition [4] | inhibition [8] | SMILES | GI50 [2] | Activity [7] | also measured
4 | Active | – | – | – | CCN(CC)CCNC(=O)c1c(C)[nH]c(/C=C2\C(=O)Nc3ccc(F)cc32)c1C [SUNITINIB] | > 5000 nM | – | –
5 | – | Active | Active | Active | CC(=O)c1c(C)c2cnc(Nc3ccc(N4CCNCC4)cn3)nc2n(C2CCCC2)c1=O [PALBOCICLIB] | 160 nM | Active | Activity [5]: Active; Activity [6]: Non-Toxic; Activity [9]: Active; Activity [10]: Active; Activity [11]: inactive
6 | Active | – | – | – | Cc1ccc(NC(=O)c2ccc(CN3CCN(C)CC3)cc2)cc1Nc1nccc(-c2cccnc2)n1 [IMATINIB] | > 5000 nM | – | Activity [12]: inactive; Activity [13]: Non-Toxic; Activity [14]: inactive
